Assay results taken from ChEMBL document CHEMBL1157300, “(+)-N-Deoxymilitarinone A, a neuritogenic pyridone alkaloid from the insect pathogenic fungus Paecilomyces farinosus” (J Nat Prod, 2006).
Calls of active or inactive are those of the source. The rule behind the calls is not given here.

What was measured:
[1] = system: PC-12; test: Neuritogenic activity in rat PC12 cells assessed as neurite length twice the cell diameter or longer at 100 uM after 48 hrs; format: functional
Procedure, shortened: (§1)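 PC-12 cells on collagen (1 × 10^5 cells/mL, 4 h pre-culture) treated in duplicate for 48 h, compound delivered in MeOH (0.3% final); NGF 10 ng/mL and 0.3% MeOH controls. By phase contrast, over 300 cells or aggregates per well in six random fields classed as round with no neurite, neurite ≤ cell body, or neurite ≥ twice cell diameter; given as % of cells.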

[2] = system: PC-12; test: Neuritogenic activity in rat PC12 cells assessed as round shaped cells with no neurite outgrowth at 100 uM after 48 hrs; format: functional; procedure, shortened: as §1
[3] = system: PC-12; test: Neuritogenic activity in rat PC12 cells assessed as neurite length equal or less than cell body at 100 uM after 48 hrs; format: functional; procedure, shortened: as §1
[4] = system: PC-12; test: Neuritogenic activity in rat PC12 cells assessed as round shaped cells with no neurite outgrowth at 33 uM after 48 hrs; format: functional; procedure, shortened: as §1
[5] = system: PC-12; test: Neuritogenic activity in rat PC12 cells assessed as neurite length equal or less than cell body at 33 uM after 48 hrs; format: functional; procedure, shortened: as §1
[6] = system: PC-12; test: Induction of neurite outgrowth in rat PC12 cells at 100 uM after 48 hrs; format: functional
Procedure, shortened: (§2)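 PC-12 cells plated on collagen at 1 × 10^5 cells/mL and cultured 4 h. Compound added from MeOH at 3.3, 10, 33 or 100 µM (0.3% MeOH final), in duplicate, then incubated 48 h. Positive control NGF 10 ng/mL; negative control 0.3% MeOH. Over 300 cells or aggregates per well in six random fields scored by phase-contrast microscopy for neurite outgrowth.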

[7] = system: PC-12; test: Induction of neurite outgrowth in rat PC12 cells at 33 uM after 48 hrs; format: functional; procedure, shortened: as §2
[8] = system: PC-12; test: Induction of neurite outgrowth in rat PC12 cells at 10 uM after 48 hrs; format: functional, cell-based; procedure, shortened: as §2
[9] = system: PC-12; test: Induction of neurite outgrowth in rat PC12 cells at 3.3 uM after 48 hrs; format: functional, cell-based; procedure, shortened: as §2
[10] = Cytotoxicity against human IMR32 cells assessed as cell viability at 1 uM by MTT assay relative to control; format: cell-based; conditions: imr-32, 1 µM
Procedure, shortened: (§3)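 IMR-32 cells grown in MEM/F12 with 10% fetal bovine serum; viability read by MTT assay in 96-well format. Test concentrations were 1, 10 and 100 µM, each tested six times.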

[11] = Cytotoxicity against human IMR32 cells assessed as cell viability at 10 uM by MTT assay relative to control; format: cell-based; conditions: imr-32, 10 µM; procedure, shortened: as §3
[12] = Cytotoxicity against human IMR32 cells assessed as cell viability at 100 uM by MTT assay relative to control; format: cell-based, IMR-32; conditions: read-out: Activity; procedure, shortened: as §3

SMILES: CC[C@@H](C)C[C@@H](C)/C=C(C)/C=C/C=C/C(=O)c1c(O)c([C@]2(O)CC[C@@H](O)CC2)c[nH]c1=O [N-DEOXYMILITARINONE A]
- Activity [1]: 21%
- Activity [2]: 49%
- Activity [3]: 30%
- Activity [4]: 88%
- Activity [5]: 12%
- Activity [6]: 51%
- Activity [7]: 12%
- Activity [8]: inactive
- Activity [9]: inactive
- Activity [10]: Not Active
- Activity [11]: Not Active
- viability at 100 µM [12]: 22%
